# Screens from PubChem.
# A selection: hits, their analogues and other compounds. The true share with any hit is near 2.1%.
# Thrombin inh – human alpha-thrombin inhibitors, primary screen, counter-screen for coagulation protease inhibitor project, biochemical, 1536-well, fluorogenic AMC substrate; Prothrombin (Homo sapiens), P00734; Boc-VPR-AMC fluorogenic substrate cleavage; inhibition, % at 5 µM; 0.26% of 220,000 active;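 active = inhibition at or above 40%; inactive = inhibition below 40%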;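 note: 0% = enzyme with no compound and 100% = wells without enzyme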
#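 Material: human alpha-thrombin protein; Also added: Boc-VPR-AMC substrate, 15 µM final; Timing: enzyme reaction carried out at room temperature; Signal: fluorescence, ex 355 nm, em 460 nm; Measure: % inhibition of thrombin; Controls: enzyme without compound as high, wells lacking enzyme as low.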
# FXIIa inh – human FXIIa protease inhibitors, primary screen, biochemical, 1536-well | Coagulation factor XII (Homo sapiens), P00748 | purified FXIIa, Boc-QGR-AMC fluorogenic substrate, 2 h | inhibition, % at 5 µM | 0.3% of 220,000 active; in the data active = inhibition above about 40%;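 note: 0% = enzyme with no compound and 100% = blank without enzyme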
# Target sequence (P00748 20-372 limits assumed): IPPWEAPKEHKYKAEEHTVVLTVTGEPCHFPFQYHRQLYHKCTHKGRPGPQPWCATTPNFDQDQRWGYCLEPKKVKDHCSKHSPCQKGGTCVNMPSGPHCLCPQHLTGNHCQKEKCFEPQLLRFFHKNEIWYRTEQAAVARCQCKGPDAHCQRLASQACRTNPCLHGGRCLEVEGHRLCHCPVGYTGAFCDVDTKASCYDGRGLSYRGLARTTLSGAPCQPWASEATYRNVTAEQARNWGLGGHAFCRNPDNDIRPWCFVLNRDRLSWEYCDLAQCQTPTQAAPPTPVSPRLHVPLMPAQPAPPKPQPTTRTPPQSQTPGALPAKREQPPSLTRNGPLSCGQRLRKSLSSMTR
# Target sequence (P00748 373-615 limits assumed): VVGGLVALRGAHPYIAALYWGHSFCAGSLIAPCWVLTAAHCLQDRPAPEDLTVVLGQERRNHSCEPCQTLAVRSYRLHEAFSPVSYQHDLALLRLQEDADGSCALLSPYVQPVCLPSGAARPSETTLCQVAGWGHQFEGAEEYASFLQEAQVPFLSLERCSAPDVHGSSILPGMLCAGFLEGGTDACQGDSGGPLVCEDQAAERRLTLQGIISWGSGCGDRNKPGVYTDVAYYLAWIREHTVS
# FXIa inh – human FXIa protease inhibitors, primary screen, biochemical, 1536-well | Coagulation factor XI (Homo sapiens), P03951 | purified FXIa, Boc-Glu-Ala-Arg-AMC fluorogenic substrate | inhibition, % at 5 µM | 0.14% of 220,000 active | AID 798, 2007;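 active = inhibition of at least 40%; inactive = inhibition below 40%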;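 note: fluorescence of freed AMC excited at 355 nm; 0% = enzyme without compound and 100% = no enzyme blank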
# KLK5 inh – human KLK5 protease inhibitors, primary screen, biochemical, 1536-well; recombinant hK5, fluorogenic AMC substrate cleavage; inhibition, % at 5 µM; 0.59% of 210,000 active;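 active = inhibition of 40% or more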;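 note: 0% = enzyme controls without compound and 100% = no-enzyme blanks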
# EP2 modulator – EP2 receptor modulators, cAMP readout, primary screen, cell-based, HTRF cAMP, PGE2 stimulation; EP2-expressing cells, cAMP HTRF FRET, PGE2 co-stimulation; induction, % at 25 µM; 0.83% of 260,000 active; AID 940, 2007;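 active = compounds whose cAMP rise, as percent of the full-agonist control response, exceeds 60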;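 note: rat C6 glioma line stably carrying human EP2 under a CMV promoter; the protocol text gives 20 µM as final concentration; 100% = response of wells given 1 µM PGE2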
# PGE2 EP2 inh – human EP2 receptor antagonists, primary screen, TR-FRET cAMP, C6 glioma cells | C6 glioma cells expressing human EP2; cells stimulated with saturating PGE2 | inhibition, % at 25 µM | 0.52% of 260,000 active;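 active = percent inhibition above 40 after rounding to a whole number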;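 note: rat C6 glioma host cells with rolipram phosphodiesterase inhibitor present; the protocol text gives 20 µM as final concentration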
# EP2 confirm – cAMP induction in EP2, EP4, beta2-AR and parental cells, confirmation, counter-screen for EP2 modulator project, cell-based, five parallel assays, C6 glioma, HEK293; 47% of 1,300 active; AID 1080, 2008; shares compounds with EP2 modulator; cAMP HTRF induction; plus low (about EC15) PGE2 agonist; calls only at 20 µM (by protocol);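 active = cAMP induction above 50% in the main assay while under 30% in all four parallel counter assays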;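 note: rat C6 glioma cells stably expressing human EP2 receptor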
# * hit, by the source's call; i = inactive; . = no result given; + = active, no number.
SMILES,Thrombin inh,FXIIa inh,FXIa inh,KLK5 inh,EP2 modulator,PGE2 EP2 inh,EP2 confirm
C=CCC(=O)OCCCCCCOc1ccc(C(=O)O)cc1,1,14,5,-29,67*,7,i
CCc1cc2cc3c(cc2nc1SCC(=O)OC(C)C)OCO3,-3,2,-7,-11,81*,2,+
CCc1nc2c(cnn2-c2ccc(Cl)cc2)c(=O)n1-c1ccc(OC)cc1,-2,10,0,15,81*,17,i
COCCCn1c(SCC(=O)c2ccc(Cl)cc2)nnc1-c1ccoc1C,.,.,.,.,-13,0,.
O=C(CCn1cnnn1)N1CCC(c2nc3sc4c(c3c(=O)[nH]2)CCCC4)CC1,.,.,.,.,-35,.,.
CCOC(=O)C1=C(N)N2C(=O)C(C)SC2=C(C(=O)OC)C1c1ccccc1OC (stereo unspecified),-3,2,-7,1,88*,7,+
Cc1cccc2cc(CN(Cc3cccs3)C3(c4nnnn4C4CCCC4)CCCC3)c(=O)[nH]c12,7,-2,-11,7,66*,13,i
Cc1cc(=O)oc2cc(OCC(=O)Nc3nnc(CC(C)C)s3)ccc12,-6,4,-4,12,-7,12,.
CCCCc1nc2sc3c(SCC(=O)NCc4ccco4)ncnc3c2c2c1CCC2,0,15,1,-23,68*,10,i
CCOC(=O)C1=C(C)OC(N)=C(C#N)C1c1cc(C)sc1C (stereo unspecified),2,18,4,-9,53,-2,i
O=C(Nc1ccccc1Oc1ccccc1)c1cnccn1,2,10,0,-17,71*,4,+
Cc1ccc(S(=O)(=O)NCC(=O)OCN2C(=O)c3ccccc3C2=O)cc1,0,17,4,-5,67*,8,i
CCCOP(=O)(OCCC)c1nc(-c2ccccc2)oc1NCc1ccccc1,-2,13,2,-15,94*,15,+
CCOC(=O)C1CCCN(C(=O)[C@H]2C[C@@H](c3ccco3)NS(=O)(=O)N2C)C1 (stereo partly specified),.,.,.,.,0,.,.
Cc1ccc(N(C(=O)c2csnn2)C(C(=O)NC2CCCC2)c2cccs2)cc1C (stereo unspecified),.,.,.,.,13,11,.
O=C(Cc1nnc(NC(=O)c2ccccc2)s1)N/N=C/c1ccco1,-12,6,3,6,-15,7,.
CC1Cc2ccccc2N1C(=O)CSc1nnc(Cc2ccccc2)n1CCc1ccccc1 (stereo unspecified),-3,4,-1,-17,66*,.,i
CC(=O)O[C@H]1C[C@@H](OC(C)=O)C(C)(C)C2C[C@@H](OC(C)=O)[C@]3(C)C([C@H](OC(C)=O)C[C@@]4(C)[C@H](c5ccoc5)OC(=O)[C@H]5O[C@]543)[C@]21C (stereo partly specified),.,.,.,.,70*,9,+
CSc1nnc2c3ccccc3c3ccccc3c2n1,2,11,8,-8,76*,.,+
O=C(Nc1ccccc1-c1ccccc1)c1ccc(Br)o1,-6,19,17,-3,57,8,i
CCn1c2ccc(F)cc2c2nc3ccccc3nc21,-3,8,0,9,40,6,i
Cc1cccc2cc(CN(Cc3cccs3)S(=O)(=O)c3ccccc3Cl)c(=O)[nH]c12,.,.,.,.,14,11,.
Cc1[nH]cnc1CN(CCCn1ccnc1)Cc1ccccc1Cl,.,.,.,.,5,3,.
Cc1ccc(NCc2nnc(SCC(=O)OC3CCCCC3)n2C)cc1,.,.,.,.,-31,4,.
O=C(c1cc(-c2ccccn2)nc2ccc(Br)cc12)N1CCc2ccccc2C1,-3,8,0,-12,66*,.,i
CCOC(=O)CCCNC(=O)CCNC(=O)c1ccc(OCC(C)C)cc1,0,7,1,2,43,5,.
O=C(c1ccc2c(c1)OCO2)N(Cc1cccs1)C1(C(=O)NC2CCCCC2)CCCCC1,-3,5,1,-10,71*,4,i
CCn1c(SCC(=O)Nc2cc(C)on2)nc2sc3c(c2c1=O)CCCC3,0,7,5,-16,9,.,.
